Several values for one entry are separate records, joined by “and”; a condition that tells them apart may be missing. Equal entries are not always repeated. Entries after “also recorded” stand apart in the source; their conditions may differ. Where two headings read alike, the source gives them in different places.
Legend:
[1] = tested on: baboons; experiment: 30-min continuous behavioral observation session; type: in vivo, Papio anubis
[2] = tested on: baboons; experiment: Fine-motor task; type: in vivo, Papio anubis; details: for Duration to complete the fine-motor task compared to vehicle: across 30, 60 and 120 min
[3] = in vivo; details: plasma, po
[4] = humans, 25 mg/kg 1,4-BD; ref Thai et al. 2006; cited from earlier work
[5] = tested on: baboons; experiment: Food-maintained operant behavior procedure; type: in vivo, Papio anubis; details: for Time food-maintained behavior was suppressed after administration: high doses
In short: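 Test compound or vehicle was diluted in water to 150 ml total and infused intragastrically. Sessions started at 9:00 am right after dosing. Food pellets were available 20 h/day on a fixed-ratio schedule via a Lindsley operandum. Pellets earned were counted in ten 2-h bins up to 20 h. Analysis was repeated-measures two-way ANOVA (dose × time), p<0.05.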

[6] = tested on: baboons; experiment: Paper and pencil behavioral checklists; type: in vivo, Papio anubis; details: for Return to baseline for all observed behavioral effects, time postadministration: baboon (Papio anubis), in vivo, oral
[7] = baboon
[8] = tested on: rhesus monkeys; details: food-maintained operant procedure; ref McMahon et al. 2003; cited from earlier work
[9] = humans, 25 mg/kg 1,4-BD; ref Thai et al. 2006; cited from earlier work; remark: listed apart in the source
[10] = 180 mg/kg, 60 to 90 min after drug
[11] = 240 mg/kg, 60 to 90 min after drug
[12] = 180 mg/kg, 2 h after administration, p<0.001
[13] = 180 mg/kg, 4 h after administration
[14] = 100 mg/kg, 60 to 90 min after drug

OCCCCO [1,4-BD, 1,4-butanediol]
Frequency of scratch/groom compared to vehicle ([1]; 56 mg/kg, 60 to 90 min after drug): increased
Frequency of ataxia compared to vehicle [1, 10]: significantly increased
Frequency of scratch/groom compared to vehicle [1, 10]: increased
Frequency of tremor/jerks compared to vehicle [1, 10]: significantly increased
Frequency of vomit/retch compared to vehicle [1, 10]: significantly increased
Duration of lip droop compared to vehicle [1, 11]: significantly increased
Frequency of ataxia compared to vehicle [1, 11]: significantly increased
Frequency of tremor/jerks compared to vehicle [1, 11]: significantly increased
Frequency of vomit/retch compared to vehicle [1, 11]: significantly increased
Time lying down compared to vehicle [1, 11]: significantly increased
Duration to complete the fine-motor task ([2]; 180 mg/kg, 60 min postadministration, p<0.001): significantly increased
Duration to complete the fine-motor task ([2]; 180 mg/kg, 120 min postadministration, p<0.001): significantly increased
Completion of the fine-motor task ([2]; 240 mg/kg): all subjects failed to complete the task within the maximum time of 120 s
Duration to complete the fine-motor task ([2]; 240 mg/kg, 120 min postadministration, p<0.001): significantly increased
Duration to complete the fine-motor task ([2]; any dose, 30-min postadministration): did not alter
AUC ([3]; monkey, 32 mg/kg): 33.4 µM·h
Cmax ([3]; monkey, 32 mg/kg): 5.3 to 7.7 µM
half-life ([3]; monkey, 32 mg/kg): 248 min
AUC ([3]; monkey, 100 mg/kg): 612 µM·h
Cmax ([3]; monkey, 100 mg/kg): 47.8 to 590 µM
half-life ([3]; monkey, 100 mg/kg): 35.3 min
AUC ([3]; monkey, 180 mg/kg): 942 µM·h
Cmax ([3]; monkey, 180 mg/kg): 289 to 1100 µM
half-life ([3]; monkey, 180 mg/kg): 42.7 min
Tmax [3]: 30 min
half-life ([3]; 100 mg/kg): < 60 min
half-life ([3]; 180 mg/kg): < 60 min
Maximum concentration of GHB, range [4]: 22.2−85.7 μg/ml
Mean maximum concentration of GHB [4]: 45.6 µg/mL
Food-maintained behavior compared to vehicle ([5]; 56 mg/kg, 4 h after administration, p<0.05): increases
Food-maintained behavior compared to vehicle [5, 12]: decreased
Food-maintained behavior compared to vehicle [5, 13]: decreased
Food-maintained behavior compared to vehicle ([5]; 240 mg/kg, 2 h postadministration, p<0.001): decreased
Food-maintained behavior compared to vehicle ([5]; 240 mg/kg, 4 h postadministration, p<0.05): decreased
Time food-maintained behavior was suppressed after administration [5]: 4 h
Duration of effects in ≥50% of subjects, ataxia ([6]; 180 mg/kg IG): 4.0 h
Duration of effects in ≥50% of subjects, lip droop ([6]; 180 mg/kg IG): 2.5 h
Duration of effects in ≥50% of subjects, tremor/jerk ([6]; 180 mg/kg IG): 5.0 h
Duration of effects in ≥50% of subjects, vomit ([6]; 180 mg/kg IG): 2.5 h
Number of subjects at maximal effect, ataxia ([6]; 180 mg/kg IG): 4/4
Number of subjects at maximal effect, lip droop ([6]; 180 mg/kg IG): 2/4
Number of subjects at maximal effect, tremor/jerk ([6]; 180 mg/kg IG): 4/4
Number of subjects at maximal effect, vomit ([6]; 180 mg/kg IG): 3/4
Recovery of baseline (100% of subjects), ataxia ([6]; 180 mg/kg IG): 7.0 h
Recovery of baseline (100% of subjects), lip droop ([6]; 180 mg/kg IG): 4.0 h
Recovery of baseline (100% of subjects), tremor/jerk ([6]; 180 mg/kg IG): 7.5 h
Recovery of baseline (100% of subjects), vomit ([6]; 180 mg/kg IG): 7.5 h
Time to maximal effects, ataxia ([6]; 180 mg/kg IG): 2.0 h
Time to maximal effects, lip droop ([6]; 180 mg/kg IG): 2 h and 2.0 h
Time to maximal effects, tremor/jerk ([6]; 180 mg/kg IG): 1.0 h
Time to maximal effects, vomit ([6]; 180 mg/kg IG): 2.5 h
Duration of effects in ≥50% of subjects, ataxia ([6]; 240 mg/kg IG): 4.0 h
Duration of effects in ≥50% of subjects, lip droop ([6]; 240 mg/kg IG): 3.5 h
Duration of effects in ≥50% of subjects, tremor/jerk ([6]; 240 mg/kg IG): 6.0 h
Duration of effects in ≥50% of subjects, vomit ([6]; 240 mg/kg IG): 1.0 h
Number of subjects at maximal effect, ataxia ([6]; 240 mg/kg IG): 4/4
Number of subjects at maximal effect, lip droop ([6]; 240 mg/kg IG): 3/4
Number of subjects at maximal effect, tremor/jerk ([6]; 240 mg/kg IG): 4/4
Number of subjects at maximal effect, vomit ([6]; 240 mg/kg IG): 3/4
Recovery of baseline (100% of subjects), ataxia ([6]; 240 mg/kg IG): 6.0 h
Recovery of baseline (100% of subjects), lip droop ([6]; 240 mg/kg IG): 5.0 h
Recovery of baseline (100% of subjects), tremor/jerk ([6]; 240 mg/kg IG): 8.0 h
Recovery of baseline (100% of subjects), vomit ([6]; 240 mg/kg IG): 7.5 h
Time to maximal effects, ataxia ([6]; 240 mg/kg IG): 2.0 h
Time to maximal effects, lip droop ([6]; 240 mg/kg IG): 1−2 h and 1 h and 1.0 h
Time to maximal effects, tremor/jerk ([6]; 240 mg/kg IG): 2.0 h
Time to maximal effects, vomit ([6]; 240 mg/kg IG): 1.0 h
Time at which lip droop continued in half of the subjects ([6]; 180 and 240 mg/kg): 2.5−3.5 h
Time postadministration by which lip droop was no longer observed ([6]; 180 and 240 mg/kg): ≤ 5 h
Return to baseline for all observed behavioral effects, time postadministration [6]: 7−8 h
Maximum concentrations of 1,4-BD (range) ([7]; 32 mg/kg 1,4-BD): 0.48 to 0.69 µg/mL
T1/2 for GHB in plasma relative to T1/2 of 1,4-BD (fold longer) ([7]; 100 mg/kg 1,4-BD): five
T1/2 for GHB in plasma relative to T1/2 of 1,4-BD (fold longer) ([7]; 180 mg/kg 1,4-BD): sevenfold
Time after administration at which response rate was decreased [8]: 150 min
Maximum concentration of 1,4-BD, range [9]: 0.33−14.4 μg/ml
Mean maximum concentration of 1,4-BD [9]: 3.84 µg/mL

O=C1CCCO1 [GBL, Gamma-butyrolactone]
Duration of lip droop compared to vehicle [1, 14]: significantly increased
Frequency of ataxia compared to vehicle [1, 14]: significantly increased
Frequency of scratch/groom compared to vehicle [1, 14]: significantly increased
Frequency of tremor/jerks compared to vehicle [1, 14]: significantly increased
Duration of lip droop compared to vehicle [1, 10]: significantly higher
Duration of lying down compared to vehicle [1, 10]: increased
Frequency of ataxia compared to vehicle [1, 10]: significantly higher
Frequency of scratch/groom compared to vehicle [1, 10]: decreased
Frequency of tremor/jerks compared to vehicle [1, 10]: significantly higher
Frequency of vomit/retch compared to vehicle [1, 10]: increased
Observed effects of the high dose ([1]; 240 mg/kg, once in one subject (HA), data not shown): resulted in convulsions; also recorded: vomit/retch, ataxia, tremor/jerks, sedation/anesthesia, and seizures; also recorded: both seizures and catalepsy
Duration to complete the fine-motor task compared to vehicle ([2]; 100 mg/kg, p<0.001): increased
Duration to complete the fine-motor task compared to vehicle ([2]; 180 mg/kg, p<0.001): increased
Food-maintained behavior compared to vehicle ([5]; 100 mg/kg, 2 h after administration, p<0.001): decreased
Food-maintained behavior compared to vehicle [5, 12]: decreased
Food-maintained behavior compared to vehicle [5, 13]: decreased
Food-maintained behavior ([5]; 240 mg/kg, one subject (HA), data not shown): suppressed over the entire 20 h
Increase of food-maintained behavior ([5]; all doses tested): none of the doses increased
Time food-maintained behavior was suppressed after administration [5]: 4 h
Time to maximal effect, ataxia ([6]; 100 mg/kg): 30 min
Time to maximal effect, tremor/jerks ([6]; 100 mg/kg): 30 min
Duration of effects in ≥50% of subjects, ataxia ([6]; 100 mg/kg IG): 1.0 h
Duration of effects in ≥50% of subjects, lip droop ([6]; 100 mg/kg IG): 2.0 h
Duration of effects in ≥50% of subjects, vomit ([6]; 100 mg/kg IG): 1.0 h
Number of subjects at maximal effect, ataxia ([6]; 100 mg/kg IG): 3/4
Number of subjects at maximal effect, lip droop ([6]; 100 mg/kg IG): 3/4
Number of subjects at maximal effect, tremor/jerk ([6]; 100 mg/kg IG): 1/4
Number of subjects at maximal effect, vomit ([6]; 100 mg/kg IG): 2/4
Recovery of baseline (100% of subjects), ataxia ([6]; 100 mg/kg IG): 2.5 h
Recovery of baseline (100% of subjects), lip droop ([6]; 100 mg/kg IG): 3.5 h
Recovery of baseline (100% of subjects), vomit ([6]; 100 mg/kg IG): 2.0 h
Time to maximal effects, ataxia ([6]; 100 mg/kg IG): 0.5 h
Time to maximal effects, lip droop ([6]; 100 mg/kg IG): 1.0 h
Time to maximal effects, tremor/jerk ([6]; 100 mg/kg IG): 0.5 h
Time to maximal effects, vomit ([6]; 100 mg/kg IG): 1 h and 1.0 h
Time to maximal effect, ataxia ([6]; 180 mg/kg): 30 min
Time to maximal effect, tremor/jerks ([6]; 180 mg/kg): 30 min
Duration of effects in ≥50% of subjects, ataxia ([6]; 180 mg/kg IG): 4 h and 4.0 h
Duration of effects in ≥50% of subjects, lip droop ([6]; 180 mg/kg IG): 2.5 h
Duration of effects in ≥50% of subjects, tremor/jerk ([6]; 180 mg/kg IG): 5 h and 5.0 h
Duration of effects in ≥50% of subjects, vomit ([6]; 180 mg/kg IG): 1.0 h
Number of subjects at maximal effect, ataxia ([6]; 180 mg/kg IG): 4/4
Number of subjects at maximal effect, lip droop ([6]; 180 mg/kg IG): 4/4
Number of subjects at maximal effect, tremor/jerk ([6]; 180 mg/kg IG): 4/4
Number of subjects at maximal effect, vomit ([6]; 180 mg/kg IG): 4/4
Recovery of baseline (100% of subjects), ataxia ([6]; 180 mg/kg IG): 6.0 h
Recovery of baseline (100% of subjects), lip droop ([6]; 180 mg/kg IG): 6.0 h
Recovery of baseline (100% of subjects), tremor/jerk ([6]; 180 mg/kg IG): 6.0 h
Recovery of baseline (100% of subjects), vomit ([6]; 180 mg/kg IG): 2.0 h
Time to maximal effects, ataxia ([6]; 180 mg/kg IG): 0.5 h
Time to maximal effects, lip droop ([6]; 180 mg/kg IG): 0.5 h
Time to maximal effects, tremor/jerk ([6]; 180 mg/kg IG): 0.5 h
Time to maximal effects, vomit ([6]; 180 mg/kg IG): 1 h and 1.0 h
Return to baseline for all observed behavioral effects, time postadministration [6]: ≤ 6 h
Time after administration at which response rate was decreased [8]: 90 min

Source: PMC2682635 (Psychopharmacology, 2009)
